# Assay results pooled from the literature.
# Lines come from different studies, so protocols differ.
# Target: Serine/threonine-protein kinase 35 (STK35, Homo sapiens, UniProt Q8TDR2)
Compound,observed,method,tested at,remaining binding
COc1ncc2cc3ccccc3nc2c1C#N,cell-free assay,competition with immobilised ligand,5 µM,98%
C[C@@H](c1ccc(-n2cnc3c(N)ncnc32)cc1)N1CCc2nn(C)c(Cc3ccccc3)c2C1=O,binding,competition with immobilised ligand,0.1 µM,83%
c1cncc(-c2cccc(Nc3nccc(NC4CCCCC4)n3)c2)c1,binding,competition with immobilised ligand,10 µM,86%
COc1cc(-c2cn(C3CCc4c(F)cccc4N(CC(F)(F)F)C3=O)nn2)ccc1-n1cnc(C)c1 (stereo not shown),cell-free assay,competition with immobilised ligand,1 µM,100%
O=C(c1ccc(Nc2ncc(Cl)c(-c3ccc(Cl)s3)n2)cc1)N1CCC(N2CCCC2)CC1,binding,competition with immobilised ligand,1 µM,99%
NS(=O)(=O)c1cc(NC(=O)C2(c3ccccc3Cl)CC2)ccc1Oc1cccc(Cl)c1,cell-free assay,competition with immobilised ligand,1 µM,94%
O=C(NCCCN1CCOCC1)c1ccc(Nc2ncc(Cl)c(-c3ccc(Cl)s3)n2)cc1,binding,competition with immobilised ligand,1 µM,100%
Nc1ncc2c(n1)-c1c([nH]c3ccc(C#CC4CC4)cc13)CCCC2,binding,competition with immobilised ligand,1 µM,100%
CCN1CCN(Cc2ccc(C(=O)Nc3ccc(C)c(Oc4ccc5c(c4)CC(=O)N5)c3)cc2C(F)(F)F)CC1,binding,competition with immobilised ligand,1 µM,72%
N[C@@H]1CCN(c2nccc(-c3cnn4ncccc34)n2)C1,binding,,1 µM,100%
CN(C)C(=O)Cn1cc(-c2nc(C3(c4ccc(-c5cnc(N)nc5)cc4)CC3)no2)cn1,cell-free assay,competition with immobilised ligand,1 µM,94%
COc1ccnn2ncc(-c3ccnc(N(C)C)n3)c12,binding,,1 µM,95%
Cn1nc(C(F)(F)F)cc1-c1cnc(N2CCc3cc(S(=O)(=O)Nc4c(F)cc(Cl)cc4F)cc(N4CCCC4=O)c32)nc1,cell-free assay,competition with immobilised ligand,1 µM,100%
O=C(NCC1CCOCC1)c1n[nH]cc1NC(=O)c1c(F)cccc1F,binding,competition with immobilised ligand,1 µM,92%
F[C@@H]1CCN(c2nccc(-c3cnn4ncccc34)n2)C1,binding,,1 µM,100%
CCOC(=O)c1cc2cc(-c3cc(C(=O)NCc4ccc(C(=O)O)cc4)nn3C)ccc2[nH]1,cell-free assay,competition with immobilised ligand,0.1 µM,94%
CN(C)c1nccc(-c2cnc3ncccn23)n1,binding,,1 µM,100%
COc1cnc(Nc2cccc(S(N)(=O)=O)c2)nc1N1CCN(c2ccccc2)CC1,binding,competition with immobilised ligand,1 µM,100%
C[C@H]1CCN(c2nccc(-c3cnn4ncccc34)n2)C1,binding,,1 µM,100%
O=C(c1ccc(Nc2nccc(-c3cc4ccccc4s3)n2)cc1)N1CCC(N2CCCC2)CC1,binding,competition with immobilised ligand,1 µM,100%
c1cnn2ncc(-c3ccnc(N4CCC45COC5)n3)c2c1,binding,,1 µM,100%
CN(C(=O)c1ccccc1)c1cc(N(C)c2ccc3c(c2)CCc2ccc(C(=O)NCCN4CCOCC4)cc2C3=O)ccc1F,cell-free assay,competition with immobilised ligand,1 µM,100%
